S100A4 MyoIIA: blocks human S100A4 binding to myosin IIA peptide. inhibition, % at 10.7 µM. S100A4/TAMRA-MyoIIA peptide fluorescence polarization. P26447. actives 0.14% (n = 360,000);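 active = mean inhibition of at least 70% across replicates, with every replicate also reaching that level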
Target sequence (P26447 whole entry, looked up): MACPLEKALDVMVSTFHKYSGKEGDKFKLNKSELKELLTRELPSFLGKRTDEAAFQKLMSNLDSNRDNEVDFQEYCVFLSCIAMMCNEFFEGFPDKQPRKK
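Test system: S100A4 monomer protein; Medium: HEPES pH 7.2 with CaCl2, KCl, NaCl, DTT, Triton; Probe or stimulus: TAMRA-labelled myosin IIA heavy-chain peptide probe, 5 nM; Doses: one dose per compound; Times: polarization read 5 min after assay mix addition, stable 5–60 min; Benchmarks: neutral control DMSO, positive control TFP.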
FGF22 binding: shifts melting point of recombinant human FGF22 | Q9HCT0 | recombinant FGF22 thermal shift, SYPRO orange fluorescence; percent of sucrose octasulfate shift, DMSO zero | activity (Tm shift, normalised), % at 9.99 µM | actives 1.5% (n = 340,000);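 active = mean Tm shift, scaled 0 neutral to 100 positive control, at about 1.3% or above, every replicate too, limit read from the data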
Target sequence (Q9HCT0 whole entry, looked up): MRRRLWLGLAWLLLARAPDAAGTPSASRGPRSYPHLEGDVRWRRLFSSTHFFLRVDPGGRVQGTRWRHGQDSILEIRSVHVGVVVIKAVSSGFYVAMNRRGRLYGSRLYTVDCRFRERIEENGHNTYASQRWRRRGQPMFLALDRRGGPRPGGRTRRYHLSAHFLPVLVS
dFosB act-1: mouse delta FosB homodimer activation; AID 493131; activation, % at 25 µM; purified delta FosB, TAMRA-CDK5 oligo fluorescence polarization; percent of positive-control signal above neutral wells; actives 0.99% (n = 340,000);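 active = mean activation above about 17%, with every replicate also reaching it, limit read from the data, passing the limit was not always enough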
Target sequence (P13346 whole entry, looked up): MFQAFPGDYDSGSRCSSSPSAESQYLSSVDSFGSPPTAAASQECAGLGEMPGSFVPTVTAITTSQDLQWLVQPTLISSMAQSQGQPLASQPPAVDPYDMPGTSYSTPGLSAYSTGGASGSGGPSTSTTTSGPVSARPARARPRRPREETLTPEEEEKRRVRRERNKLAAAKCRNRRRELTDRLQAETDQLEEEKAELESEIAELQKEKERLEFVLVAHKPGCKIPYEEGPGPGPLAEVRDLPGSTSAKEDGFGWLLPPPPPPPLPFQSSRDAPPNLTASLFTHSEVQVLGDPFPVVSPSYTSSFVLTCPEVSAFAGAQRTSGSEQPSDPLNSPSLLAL
F508del corr: correctors of CFTR F508del function in bronchial epithelial cells; AID 720511; actives 0.36% (n = 350,000); CFBE cells, YFP halide quenching; stimulated with forskolin plus potentiator P3; % fluorescence drop versus neutral controls; activity (quench increase), % at 7.58 µM;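 active = mean added fluorescence quench of at least 8% versus neutral control, with both replicates also reaching 8%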;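 note: cells transiently co-express mutant CFTR-F508del with the halide-sensitive YFP; corrector assay measuring rescue of mutant channel to the surface after 24 h compound exposure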
dFosB act-2: delta FosB (mouse) homodimer activation. shares compounds with dFosB act-1. purified delta FosB, TAMRA-CDK5 oligo fluorescence polarization; normalised: neutral wells 0, positive control 100. activation, % at 24.9 µM. 2,400 tested, under 10 active. AID 588690;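 active = highest replicate activation at or above 34% and every replicate reaching that threshold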;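 note: higher polarization means more probe DNA bound by delta FosB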
Active calls of the source: *; x = not tested or not shown. A selection: hits, their analogues and other compounds. The true share with any hit is near 2.2%.

SMILES	S100A4 MyoIIA	FGF22 binding	dFosB act-1	F508del corr	dFosB act-2
Cc1cc2cc(C)c3nnc(SCC(=O)Nc4ccc(S(=O)(=O)N5CCCCC5)cc4)n3c2cc1C	0	0	22*	x	2
CC(C)c1ccc(NC(=O)CN2C(=O)NC(Cc3c[nH]c4ccccc34)C2=O)cc1 (configuration not stated)	-2	0	5	2	x
C[C@H]1CCCCO[C@@H](CN(C)Cc2ccc(C(F)(F)F)cc2)[C@@H](C)CN([C@@H](C)CO)C(=O)c2cc(N(C)C)ccc2O1	-14	-2	x	2	x
COc1ccc(NC(=O)Cn2nnc(C(=O)NCCc3ccccc3)c2N)cc1	-4	-1	29*	0	-2
C[C@@H]1CN([C@H](C)CO)C(=O)c2cc(NS(=O)(=O)c3ccc(Cl)cc3)ccc2O[C@@H](C)CCCCO[C@@H]1CN(C)Cc1ccc(C(=O)O)cc1	-7	0	x	0	x
O=C(CSc1nnc(NC(=O)C2CC2)s1)Nc1ccccc1	-4	0	25*	1	2
COc1ccc(C(=O)NCC(=O)Nc2ccc(-c3ccccc3)cc2)cc1	3	0	38*	2	-1
NC(=O)CN1CCN(CCN2C(=O)c3cccc4cccc(c34)C2=O)CC1	-8	0	24*	2	-9
O=C(COc1ccccc1Cl)Nc1cc(Cl)ccc1O	-7	0	22*	-5	-1
CC(=O)N/N=C(\C)CCc1ccccc1	-9	0	9	-1	x
C[C@@H]1CN([C@@H](C)CO)C(=O)Cc2cc(NS(=O)(=O)c3cccs3)ccc2O[C@@H]1CN(C)Cc1ccncc1	x	0	x	-1	x
COc1ccc(C(=O)COC(=O)Cn2c(C)csc2=O)c(OC)c1	-1	0	-2	3	x
O=C(Nc1nccs1)c1cc(-c2ccccn2)nc2c(Cl)cccc12	3	0	39*	2	4
CC1CCN(S(=O)(=O)c2ccc(NC(=O)Cn3nnc(-c4ccccc4F)n3)cc2)CC1	x	x	78*	x	4
CCCC(=O)Nc1nc(C)c(-c2csc(Nc3cc(OC)ccc3OC)n2)s1	-4	0	-2	3	x
O=C(C[C@H]1C[C@H]2c3cc(NC(=O)c4cccnc4)ccc3O[C@H]2[C@H](CO)O1)NCC1CC1	-4	0	x	3	x
Cc1cc2ccccc2c(=O)n1CC(=O)Nc1ccc2c(c1)OCCO2	x	x	19*	x	0
C[C@@H]1CN([C@@H](C)CO)C(=O)Cc2cc(NC(=O)NC3CCCCC3)ccc2O[C@@H]1CN(C)S(=O)(=O)c1cccs1	-1	0	x	-4	x
CC/C(=N\NC(=O)CSCc1ccccc1Cl)c1ccc2c(c1)OCCO2	x	x	-14	x	x
COCCn1c(N)c(N(Cc2ccccc2)C(=O)c2ccc(-c3ccc(Cl)cc3)o2)c(=O)[nH]c1=O	-5	0	23*	1	1
COc1cc(C(=O)NCc2ccc(-c3nc4ccccc4o3)cc2)cc(OC)c1OC	x	x	27*	x	5
C/C(=N\NC(=S)NC1CCCCC1)c1ccc(C#N)cc1	-8	0	36*	1	6
O=C(Nc1ccccc1)N1C[C@H]2[C@@H](c3ccccc31)[C@@H](CO)N2C(=O)c1ccccc1F	-4	0	x	0	x
CS(=O)(=O)c1ccc(NC(=O)CCCc2nc3ccccc3c(=O)[nH]2)cc1	-11	0	-1	1	x
O=C1[C@H](Oc2ccccc2)[C@@H](c2ccccc2)N1c1ccncc1	7	0	18*	0	2
SMILES	S100A4 MyoIIA	FGF22 binding	dFosB act-1	F508del corr	dFosB act-2
O=C(Nc1ccc2oc(-c3ccccc3F)nc2c1)c1cncc(Br)c1	x	x	22*	x	1
CC(C)NC(=O)Nc1ccc2c(c1)C(=O)N([C@H](C)CO)C[C@H](C)[C@H](CN(C)C(=O)CCC(F)(F)F)OCCCC[C@@H](C)O2	x	x	x	-1	x
Cc1ccc(CCNC(=O)c2ccc(NC3=NC4CS(=O)(=O)CC4S3)cc2)cc1 (configuration not stated)	-4	0	10	0	x
Cc1ccccc1S(=O)(=O)N1CCCCN2[C@H](CO)[C@@H](c3ccc(-c4cncnc4)cc3)[C@@H]2C1	-16	0	x	5	x
O=C(/C=C/c1ccc(F)cc1)NC(=S)Nc1ccccc1C(=O)NC1CCCCC1	x	x	22*	x	3
C[C@H](CO)N1C[C@H](C)[C@H](CN(C)Cc2ccccc2)Oc2ccc(NC(=O)Cn3cnnn3)cc2CC1=O	-41	0	x	-3	x
CN(C)CC(=O)N[C@H]1CC[C@H](CC(=O)NCc2ccccc2F)O[C@@H]1CO	-13	0	x	-3	x
CSc1cccc(NC(=O)c2nnn(CC(=O)Nc3cc(C)cc(C)c3)c2N)c1	-7	0	64*	0	0
COc1ccccc1S(=O)(=O)N[C@H]1CC[C@H](CCNC(=O)C2CCOCC2)O[C@@H]1CO	-4	0	x	-1	x
CC1CCCC(NC(=O)COC(=O)[C@@H](NC(=O)c2ccc(F)cc2)C(C)C)C1C (some centres not stated)	8	1	-11	-3	x
Cc1ccc(S(=O)(=O)Nc2ccc3c(c2)CC(=O)N([C@H](C)CO)C[C@@H](C)[C@H](CN(C)Cc2ccc(-c4ccccc4)cc2)O3)cc1	3	0	28*	1	2
Cc1ccc(OCc2nnc(SCC(=O)Nc3sc(C)c(C)c3C#N)n2C)cc1	x	x	26*	x	0
COCCn1c(SCC(=O)Nc2ccc(F)cc2)nc2c([nH]c3ccccc32)c1=O	-4	0	11	-3	x
CCOC(=O)c1c(C)n(CC(O)CN(C)C)c2cc(Br)c(OC)cc12 (configuration not stated)	-10	0	31*	3	2
Cc1cccc(NC(=O)Cn2cc(C(=O)C3CC3)c3ccccc32)c1C	-1	0	21*	1	2
CCOc1cc(/C=C2/NC(=O)N(CC(=O)Nc3cccc(C)c3)C2=O)ccc1O	x	x	19*	x	5
COc1ccc(CN(C)C[C@@H]2OCCCC[C@H](C)Oc3ccc(NC(=O)Nc4cccc5ccccc45)cc3C(=O)N([C@@H](C)CO)C[C@@H]2C)cc1	28	-1	x	-1	x
O=C(Nc1cccc(NC(=O)c2ccc(Br)o2)n1)c1ccc(Br)o1	x	x	34*	x	1
COc1ccc2c3c([nH]c2c1)[C@H](CO)N(C(=O)c1cnccn1)CC31CCN(C(=O)c2cnccn2)CC1	1	0	x	-1	x
O=C(Nc1ccc(NC(=O)c2cc3ccccc3o2)cc1)c1ccc2c(c1)OCCO2	1	0	42*	2	-1
CCn1c(=S)sc2c(=O)n(CC(=O)Nc3ccc(OC)c(Cl)c3)c(C)nc21	11	0	28*	0	3
